Assay results published in PubChem BioAssay AID463079 (The Scripps Research Institute Molecular Screening Center, 2010).
Out of some 330,000 compounds screened, about 2,000 (0.61%) were called active. For the sample, actives were picked, then their nearest neighbours and some compounds at random. Unmarked numbers belong to inactive results.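 The calls were made as follows: active = inhibition above that plate's mean sample inhibition plus 3 SD (cut at about 26% in these data); inactive = the rest.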

Experiment: nonselective Gq signaling inhibition in CHO cells – cell-based, fluorescence, Fluo-8 calcium dye, counter-screen for OX1R antagonist project, primary screen (AID 463079);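 also: 0% = ATP-challenged DMSO wells and 100% = DMSO wells without ATP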
Settings: parental CHO-K1, ATP-induced calcium, Fluo-8 fluorescence; at 5.6 µM; stronger effect = higher value
Summary of the method: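 Measured by: calcium-sensitive Fluo-8 fluorescence / Test system: CHO parental line / Controls: ATP-challenged DMSO wells low, unchallenged DMSO wells high / Measure: % inhibition / Compound: single nominal dose of 5.6 µM per compound / Replicates: single well per compound, no replicates / Reagent: ATP as calcium-mobilizing challenge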
With `C=CCOC(=O)C1=C[C@H](c2ccc(Br)cc2)C[C@H](OCCCCO)O1` the inhibition was -16.9%.
In the case of `O=C(CNC(=O)c1ccc(Br)o1)NCC1CCCO1` (stereo not given), the inhibition is reported as 4.99%.
With `CCCOC(=O)c1[nH]c2c(c1C)C(=O)CC(c1cc(OC)c(OC)c(OC)c1)C2` (stereo not given) the inhibition was 33.7% (active).
`O=C(CN1CCN(S(=O)(=O)c2cc(Cl)ccc2Cl)CC1)c1ccc(O)c(O)c1` showed an inhibition of -11.1%.
`CC(NC(=O)C1CCCN(S(=O)(=O)c2ccc(-n3cnnn3)cc2)C1)c1ccc(F)cc1` (stereo not given) gave an inhibition of -12.5%.
In the case of `C/C(=N\NC(=O)Cc1ccccc1[N+](=O)[O-])c1cccnc1`, the inhibition is reported as -2.78%.
`C/C(=N\NC(=O)c1ccc(CSc2nc(C)cc(C)n2)cc1)C1CCCCC1` showed an inhibition of -15.5%.
In the case of `CCN1/C(=C\c2ccc3ccccc3[n+]2CC)Sc2cc(C)ccc21`, the inhibition is reported as 79.6% (active).
`Cn1nccc1CNC(=O)c1ccnn1C` showed an inhibition of 7.66%.
In the case of `COc1ccc(S(=O)(=O)Nc2ccc3oc(C)c(C(C)=O)c3c2)cc1`, the inhibition is reported as 40.8% (active).
Compound `CCCCn1c(SCC(=O)N2CCC(C(=O)OCC)CC2)nc2cc(S(N)(=O)=O)ccc21` has an inhibition of -21.9%.
For `CC(=O)c1cccc(OCc2cc(C(=O)NC(C)Cc3cccnc3)no2)c1` (stereo not given), the inhibition was -20%.
`Cc1cc(C(F)F)n2nc(C(=O)Nc3ccc(S(=O)(=O)NC45CC6CC(CC(C6)C4)C5)cc3)nc2n1` showed an inhibition of -7.46%.
`CCCCSc1nnc2c(n1)OC=Nc1ccccc1-2` showed an inhibition of -1.35%.
In the case of `CCOC(=O)C1CCN(CC(=O)Nc2ccc(OC)c(S(=O)(=O)N3CCCCC3)c2)CC1`, the inhibition is reported as -13.3%.
`CCOc1ccc(C(=O)Nc2cccc(-c3ccc4nncn4n3)c2)cc1` showed an inhibition of -7.65%.
For `CCN1/C(=C/c2ccc3ccc(C)cc3[n+]2CC)Sc2ccccc21`, the inhibition was 80.2% (active).
With `Cn1nccc1C(=O)NC1CCCc2c1cnn2-c1ccccc1F` (stereo not given) the inhibition was 48.7% (active).
For `CCc1ccc(CN(C)C(=O)CCc2nnc(-c3ccc(-c4ccccc4)cc3)o2)nc1`, the inhibition was 2.52%.
Compound `Cc1ccc(S(=O)(=O)Nc2nc(C)cc(-n3nc(C)cc3C)n2)cc1` has an inhibition of 2.29%.
`O=C(/C=C/c1cccc([N+](=O)[O-])c1)NCCSCc1ccco1` showed an inhibition of -15.3%.
Work on `CC[C@]1(C(=O)OC)[C@H]2C(=O)N(Cc3ccccc3)C(=O)[C@H]2[C@H]2CN=C(SCc3ccc(C#N)cc3)N21` yielded an inhibition of -26.6%.
For `CC1(C)CC(N2CCN(C(c3ccccc3)c3ccccc3)CC2)=CC(=[N+]2CCCCC2)C1`, the inhibition was 29.5% (active).
`CC[C@]12c3[nH]c4ccc(Cl)cc4c3CCN1C(=O)[C@@H](CC(=O)NCCN1CCOCC1)C[C@@H]2C(=O)N1CCN(C(=O)C2CC2)CC1` gave an inhibition of -12.4%.
`CCOc1cccc(C(=O)Nc2nnc(-c3cccs3)s2)c1` gave an inhibition of -10.2%.
